≈ marks a conversion by molar mass, not a printed value.
What was measured:
Aeromonas hydrophila = experiment: Antibacterial activity against Aeromonas hydrophila OCC 778 after 18 hrs; assay type: functional; conditions: OCC 778, 18 h
Summary of the method: (§1)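 Broth microdilution in Nutrient Broth No. 2; stocks in ethanol diluted to 0.01–128 µg/ml (triclosan) or 0.25–256 µg/ml (glycosides). Overnight 37 °C NB2 cultures diluted 1 in 10^4 in saline and added to the dilutions. Incubation at 37 °C with agitation, OD read every 15 min; MIC is the lowest concentration preventing any OD rise after 18 h.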

Citrobacter freundii [1] = experiment: Antibacterial activity against Citrobacter freundii OCC 851 after 18 hrs; assay type: functional; conditions: OCC 851, 18 h; summary of the method: as §1
Cronobacter sakazakii = experiment: Antibacterial activity against Cronobacter sakazakii 29544 after 18 hrs; assay type: functional; conditions: Cronobacter sakazakii, 29544, 18 h; summary of the method: as §1
Klebsiella aerogenes [2] = experiment: Antibacterial activity against Enterobacter aerogenes ATCC 13048 after 18 hrs; assay type: functional; conditions: ATCC 13048, 18 h; summary of the method: as §1
[3] = Antibacterial activity against Enterobacter cloacae ATCC 13047 after 18 hrs; assay type: functional, Enterobacter cloacae subsp. cloacae; conditions: ATCC 13047, 18 h; summary of the method: as §1
Escherichia coli [4] = experiment: Antibacterial activity against Escherichia coli ATCC 8739 after 18 hrs; assay type: functional; conditions: ATCC 8739, 18 h; summary of the method: as §1
Escherichia coli [5] = experiment: Antibacterial activity against Escherichia coli ATCC 10536 after 18 hrs; assay type: functional; conditions: ATCC 10536, 18 h; summary of the method: as §1
Escherichia coli [6] = experiment: Antibacterial activity against Escherichia coli ATCC 11775 after 18 hrs; assay type: functional; summary of the method: as §1
Escherichia coli [7] = experiment: Antibacterial activity against Escherichia coli ATCC 25922 after 18 hrs; assay type: functional; conditions: ATCC 25922, 18 h; summary of the method: as §1
Escherichia coli [8] = experiment: Antibacterial activity against Escherichia coli ATCC 35218 after 18 hrs; assay type: functional; conditions: ATCC 35218, 18 h; summary of the method: as §1
Escherichia coli [9] = experiment: Antibacterial activity against Escherichia coli 700728 after 18 hrs; assay type: functional; conditions: Escherichia coli, 700728, 18 h; summary of the method: as §1
Escherichia coli [10] = experiment: Antibacterial activity against Escherichia coli NCTC 13216 after 18 hrs; assay type: functional; conditions: NCTC 13216, 18 h; summary of the method: as §1
Escherichia coli [11] = experiment: Antibacterial activity against Escherichia coli OCC 122 after 18 hrs; assay type: functional; conditions: OCC 122, 18 h; summary of the method: as §1
Escherichia hermannii = experiment: Antibacterial activity against Escherichia hermannii 33650 after 18 hrs; assay type: functional; conditions: Atlantibacter hermannii, 33650, 18 h; summary of the method: as §1
Hafnia alvei = experiment: Antibacterial activity against Hafnia alvei 13337 after 18 hrs; assay type: functional; conditions: Hafnia alvei, 13337, 18 h; summary of the method: as §1
Klebsiella aerogenes [12] = experiment: Antibacterial activity against Klebsiella aerogenes NCTC 8167 after 18 hrs; assay type: functional; conditions: NCTC 8167, 18 h; summary of the method: as §1
Klebsiella pneumoniae [13] = experiment: Antibacterial activity against Klebsiella pneumoniae ATCC 10031 after 18 hrs; assay type: functional; conditions: ATCC 10031, 18 h; summary of the method: as §1
Proteus mirabilis = experiment: Antibacterial activity against Proteus mirabilis ATCC 12453 after 18 hrs; assay type: functional; conditions: ATCC 12453, 18 h; summary of the method: as §1
Proteus vulgaris = experiment: Antibacterial activity against Proteus vulgaris OCC 195 after 18 hrs; assay type: functional; conditions: OCC 195, 18 h; summary of the method: as §1
Pseudomonas aeruginosa = experiment: Antibacterial activity against Pseudomonas aeruginosa ATCC 27853 after 18 hrs; assay type: functional; conditions: ATCC 27853, 18 h; summary of the method: as §1
Klebsiella pneumoniae [14] = experiment: Antibacterial activity against Klebsiella pneumoniae ATCC 13883 after 18 hrs; assay type: functional; conditions: ATCC 13883, 18 h; summary of the method: as §1
Citrobacter freundii [15] = experiment: Antibacterial activity against Citrobacter freundii 8090 after 18 hrs; assay type: functional; conditions: Citrobacter freundii, 8090, 18 h; summary of the method: as §1
Serratia marcescens = experiment: Antibacterial activity against Serratia marcescens OCC 217 after 18 hrs; assay type: functional; conditions: OCC 217, 18 h; summary of the method: as §1
Bacillus cereus = experiment: Antibacterial activity against Bacillus cereus ATCC 14579 after 18 hrs; assay type: functional; conditions: ATCC 14579, 18 h; summary of the method: as §1
Bacillus subtilis = experiment: Antibacterial activity against Bacillus subtilis NCTC 10073 after 18 hrs; assay type: functional; conditions: NCTC 10073, 18 h; summary of the method: as §1
Enterococcus faecalis [16] = experiment: Antibacterial activity against Enterococcus faecalis ATCC 29212 after 18 hrs; assay type: functional; conditions: ATCC 29212, 18 h; summary of the method: as §1
Enterococcus faecalis [17] = experiment: Antibacterial activity against Enterococcus faecalis ATCC 33186 after 18 hrs; assay type: functional; conditions: ATCC 33186, 18 h; summary of the method: as §1
Enterococcus faecium = experiment: Antibacterial activity against Enterococcus faecium ATCC 19434 after 18 hrs; assay type: functional; conditions: ATCC 19434, 18 h; summary of the method: as §1

**Q.** For `O[C@@H]1[C@@H](Oc2cc(Cl)ccc2Oc2ccc(Cl)cc2Cl)OC[C@@H](O)[C@H]1O`, which MIC (Aeromonas hydrophila) is on record?
**A.** 128 mg/L (≈ 304 µM)

**Q.** What about the MIC (Citrobacter freundii [1]) of the same compound?
**A.** 8 mg/L (≈ 19 µM)

**Q.** And the MIC (Cronobacter sakazakii)?
**A.** 8 mg/L (≈ 19 µM)

**Q.** And the MIC (Klebsiella aerogenes [2])?
**A.** 8 mg/L (≈ 19 µM)

**Q.** And the MIC [3]?
**A.** 0.5 mg/L (≈ 1.19 µM)

**Q.** What about the MIC (Escherichia coli [4]) of the same compound?
**A.** 0.5 to 4 mg/L (≈ 1.19 to 9.49 µM)

**Q.** What about the MIC (Escherichia coli [5]) of the same compound?
**A.** 0.5 to 4 mg/L (≈ 1.19 to 9.49 µM)

**Q.** And the MIC (Escherichia coli [6])?
**A.** 0.5 to 4 mg/L (≈ 1.19 to 9.49 µM)

**Q.** What about the MIC (Escherichia coli [7]) of the same compound?
**A.** 0.5 to 4 mg/L (≈ 1.19 to 9.49 µM)

**Q.** What about the MIC (Escherichia coli [8]) of the same compound?
**A.** 0.5 to 4 mg/L (≈ 1.19 to 9.49 µM)

**Q.** What about the MIC (Escherichia coli [9]) of the same compound?
**A.** 0.5 to 4 mg/L (≈ 1.19 to 9.49 µM)

**Q.** What about the MIC (Escherichia coli [10]) of the same compound?
**A.** 0.5 to 4 mg/L (≈ 1.19 to 9.49 µM)

**Q.** What about the MIC (Escherichia coli [11]) of the same compound?
**A.** 0.5 to 4 mg/L (≈ 1.19 to 9.49 µM)

**Q.** What about the MIC (Escherichia hermannii) of the same compound?
**A.** 1 mg/L (≈ 2.37 µM)

**Q.** What about the MIC (Hafnia alvei) of the same compound?
**A.** 0.5 mg/L (≈ 1.19 µM)

**Q.** And the MIC (Klebsiella aerogenes [12])?
**A.** 4 mg/L (≈ 9.49 µM)

**Q.** What about the MIC (Klebsiella pneumoniae [13]) of the same compound?
**A.** 0.5 mg/L (≈ 1.19 µM)

**Q.** And the MIC (Proteus mirabilis)?
**A.** 4 mg/L (≈ 9.49 µM)

**Q.** What about the MIC (Proteus vulgaris) of the same compound?
**A.** 16 mg/L (≈ 37.9 µM)

**Q.** And the MIC (Pseudomonas aeruginosa)?
**A.** > 256 mg/L

**Q.** What about the MIC (Klebsiella pneumoniae [14]) of the same compound?
**A.** 0.5 mg/L (≈ 1.19 µM)

**Q.** What about the MIC (Citrobacter freundii [15]) of the same compound?
**A.** 8 mg/L (≈ 19 µM)

**Q.** And the MIC (Serratia marcescens)?
**A.** > 256 mg/L

**Q.** And the MIC (Bacillus cereus)?
**A.** 128 mg/L (≈ 304 µM)

**Q.** And the MIC (Bacillus subtilis)?
**A.** 32 mg/L (≈ 75.9 µM)

**Q.** And the MIC (Enterococcus faecalis [16])?
**A.** 128 mg/L (≈ 304 µM)

**Q.** And the MIC (Enterococcus faecalis [17])?
**A.** 128 mg/L (≈ 304 µM)

**Q.** What about the MIC (Enterococcus faecium) of the same compound?
**A.** 256 mg/L (≈ 607 µM)
